Measured values published in ChEMBL document CHEMBL1157743, “Mitotic arrest induced by a novel family of DNA topoisomerase II inhibitors” (J Med Chem, 2010).

Key:
SW1573 = experiment: Antiproliferative activity against human SW1573 cells after 48 hrs by SRB assay; assay type: functional; settings: SW1573, 48 h
Procedure, shortened: (§1)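 Human solid tumor lines and three immortalized nontumor lines in culture, exposed to the test agent. Read-out is growth inhibition, reported as GI50 (μM).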

HBL-100 = experiment: Antiproliferative activity against human HBL100 cells after 48 hrs by SRB assay; assay type: functional; settings: HBL-100, 48 h; procedure, shortened: as §1

| Compound | GI50 (SW1573) [nM] | GI50 (HBL-100) [nM] |
| --- | --- | --- |
| COC(=O)C#CC(CCc1ccccc1)O/C=C/C(=O)OC (stereo unspecified) | 2600 | 2600 |
| COC(=O)C#CC(C[C@@H](C)CCC=C(C)C)O/C=C/C(=O)OC (stereo partly specified) | 2200 | 3100 |
| CCCCCCC(C#CC(=O)O)O/C=C/C(=O)OC (stereo unspecified) | > 100000 | > 100000 |
| CC1CCC(C(C)C)C(OC(=O)C#CC(O/C=C/C(=O)OC2CC(C)CCC2C(C)C)C(C)C)C1 (stereo unspecified) | > 100000 | > 100000 |
| COC(=O)C#CC(O/C=C/C(=O)OC)C(C)(C)C (stereo unspecified) | 3000 | 1800 |
| Cc1ccc(S(=O)(=O)C#CC(O/C=C/S(=O)(=O)c2ccc(C)cc2)C(C)C)cc1 (stereo unspecified) | 3200 | 3800 |
| CCOC(=O)C#CC(C[C@@H](C)CCC=C(C)C)O/C=C/C(=O)OCC (stereo partly specified) | 2600 | 2600 |
| COC(=O)/C=C/OC(C#CC(=O)O)C(C)(C)C (stereo unspecified) | > 100000 | > 100000 |

Compounds with a lower GI50 (SW1573), results first:

| GI50 (SW1573) [nM] | Compound | GI50 (HBL-100) [nM] |
| --- | --- | --- |
| 380 | COC(=O)C#CC(CC(C)C)O/C=C/C(=O)OC (stereo unspecified) | 330 |
| 2100 | COC(=O)C#CC(O/C=C/C(=O)OC)C1CCCCC1 (stereo unspecified) | 2500 |
| 320 | CCCC(C#CC(=O)OC)O/C=C/C(=O)OC (stereo unspecified) | 270 |
| 540 | CCC(C#CC(=O)OC)O/C=C/C(=O)OC (stereo unspecified) | 320 |
| 1700 | CCCCCC(C#CC(=O)OC)O/C=C/C(=O)OC (stereo unspecified) | 1900 |
